# Screens as filed in PubChem.
# SENP8 block-1: human SENP8 protease inhibitors, primary screen, biochemical, fluorescence, Nedd8 protein substrate, uHTS; Sentrin-specific protease 8 (Homo sapiens), Q96LD8; recombinant SENP8; inhibition, % at 20 µM; actives 0.64% (n = 360,000); AID 602440, 2012; in the data active means inhibition mostly above about 40%, no sharp cut-off; inactive means mostly below about 27%
# SENP6 inh: SENP6 protease inhibitors, primary screen, biochemical, luminescence, uHTS; Recombinant SENP6 catalytic domain, aminoluciferin luminescence; inhibition, % at 10 µM; actives 1.8% (n = 330,000); AID 2599, 2010;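 active means inhibition above about 50% at the single tested dose, limit read from the data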
# SENP7 block: SENP7 protease inhibitors, primary screen, biochemical, luminescence, uHTS | recombinant SENP7, Z-RLRGG-aminoluciferin luminescence, 40 min | inhibition, % at 5 µM | actives 1.5% (n = 330,000);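 active means inhibition above about 50% at the single test dose, limit read from the data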
# Target sequence (Q9BQF6 706-1050 limits assumed): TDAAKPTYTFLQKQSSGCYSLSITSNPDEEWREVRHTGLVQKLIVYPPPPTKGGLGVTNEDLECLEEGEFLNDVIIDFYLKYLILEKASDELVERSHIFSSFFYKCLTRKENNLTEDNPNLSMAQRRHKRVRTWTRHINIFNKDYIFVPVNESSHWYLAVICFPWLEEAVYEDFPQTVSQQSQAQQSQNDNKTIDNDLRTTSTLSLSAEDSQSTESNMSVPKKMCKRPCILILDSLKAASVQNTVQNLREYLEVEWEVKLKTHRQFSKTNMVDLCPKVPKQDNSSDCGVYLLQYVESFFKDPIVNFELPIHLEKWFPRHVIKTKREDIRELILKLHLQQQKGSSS
# SENP1 inh: human SENP1 catalytic domain inhibitors, primary screen, biochemical, FRET, uHTS; recombinant SENP1 catalytic domain, CyPet-SUMO1-YPet FRET cleavage; inhibition, % at 10 µM; actives 0.21% (n = 360,000);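 active means inhibition at least 30% at 10 µM, raw YFP signal under a set limit, fluorescence ratio 0.5 to 1.5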
# Target sequence (Q9P0U3 419-644 limits assumed): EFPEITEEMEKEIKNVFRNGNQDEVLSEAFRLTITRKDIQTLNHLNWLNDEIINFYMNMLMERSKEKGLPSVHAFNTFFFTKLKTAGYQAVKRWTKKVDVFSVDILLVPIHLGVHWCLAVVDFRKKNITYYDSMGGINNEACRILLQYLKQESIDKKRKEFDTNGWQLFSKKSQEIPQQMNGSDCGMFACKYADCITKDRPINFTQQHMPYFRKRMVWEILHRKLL
#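 Controls: no-enzyme wells low, DMSO-plus-enzyme wells high control. Test system: human recombinant His6-tagged SENP1 catalytic domain enzyme. Reagent: SFCypet-SUMO1-SFYpet FRET protein substrate, 25 nM final. Doses: one dose per compound, 10 µM, 0.5% DMSO. Detection: FRET, CFP and YFP emission. Timing: 50 min reaction at room temperature.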
# SENP8 block-2: SENP8 protease inhibitors, primary screen, biochemical, luminescence; inhibition, % at 10 µM; Sentrin-specific protease 8 (Homo sapiens), Q96LD8; actives 1.2% (n = 330,000); purified SENP8, Z-RLRGG-aminoluciferin cleavage; AID 2540, 2010; in the data active means inhibition above about 50%
# SENP8 conf: SENP8 protease inhibitors, retest, confirmation, biochemical, luminescence, single concentration. Recombinant SENP8, Z-RLRGG-aminoluciferin luminescence, 60 min. AID 488912, 2010. inhibition, % at 12.5 µM. shares compounds with SENP7 block. actives 40% (n = 6,200);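 active means mean inhibition across replicates above about 50%, limit read from the data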
# SENP6 confirm: SENP6 protease inhibitors, confirmation, biochemical, luminescence, single concentration; recombinant SENP6, Z-RLRGG-aminoluciferin luminescence; actives 58% (n = 6,200); shares compounds with SENP7 block; inhibition, % at 12.5 µM
# SENP7 confirm: SENP7 protease inhibitors, retest, confirmation, biochemical, luminescence, single concentration; shares compounds with SENP7 block; recombinant SENP7, Z-RLRGG-aminoluciferin luminescence, 40 min; inhibition, % at 12.5 µM; actives 69% (n = 6,200); AID 488917, 2010
# Casp3 SENP sel: caspase-3 protease inhibitors, confirmation, selectivity assay for SENP inhibitor project, biochemical, single concentration. shares compounds with SENP7 block. purified caspase-3, Z-DEVD-aminoluciferin luminescence, 60 min. inhibition, % at 12.5 µM. actives 60% (n = 6,200). AID 488918, 2010;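 active means mean inhibition above about 50%, limit read from the data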
# SENP luc ctr: interferes with luciferase luminescence in SENP counter-screen | actives 39% (n = 6,200) | shares compounds with SENP7 block | inhibition, % at 12.5 µM | Pre-incubated SENP8/Z-RLRGG-aminoluciferin, luciferase luminescence interference;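 active means mean inhibition above about 50% when retested at one dose, limit read from the data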
# Hits are given with their value; - = inactive; . = not tested or not shown. Rows were chosen to be rich in hits. Some 2.5% of all compounds tested hit in one or more screens of this group.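 How the source made its calls, unless noted: active means mean inhibition above about 50% in the one-dose retest (limit read from the data); inactive means the rest.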
SMILES,SENP8 block-1,SENP6 inh,SENP7 block,SENP1 inh,SENP8 block-2,SENP8 conf,SENP6 confirm,SENP7 confirm,Casp3 SENP sel,SENP luc ctr
O=C(O)c1ccccc1-c1ccccc1C(=O)Nc1ccc(-c2nc3cc(Cl)ccc3o2)cc1,-,-,-,-,-,.,.,.,.,.
COc1cccc(NC(=O)Nc2nc(SC)ns2)c1,-,90,77,-,82,76,77,96,76,86
Cc1ccc2nc(-c3ccc4c(c3)NC(=O)CO4)cn2c1,-,-,-,-,-,.,.,.,.,.
COc1ccc(C(=O)Nc2nc3ccc(OC)cc3s2)cc1,-,-,-,-,-,.,.,.,.,.
O=C(COc1ccc(Cl)cc1)c1ccc(O)cc1O,-,58,-,-,-,54,-,72,67,53
N#Cc1c(NC(=O)c2ccc(Br)o2)n(-c2ccccc2)c2nc3ccccc3nc12,-,-,77,-,93,-,90,82,-,-
CC(=O)Nc1ccc(-c2nc3cc(Cl)ccc3o2)cc1,-,57.2,59.0,-,-,-,-,53.4,-,-
O=C(COC(=O)c1ccc([N+](=O)[O-])s1)Nc1ccccc1,-,64.3,-,-,53.1,81.5,88.3,-,-,-
Cc1ccc(S(=O)(=O)NCc2cn3c(C)csc3n2)cc1,-,-,-,-,-,.,.,.,.,.
O=C1C(=Cc2ccccn2)CCc2ccccc21,-,.,.,-,.,.,.,.,.,.
Cc1ccc(Nc2nc3ccccc3s2)c(C)c1,-,-,79,-,62,77,73,91,54,67
C[C@@H]1C(=O)N(c2ccccc2)[C@@H]1c1ccncc1,-,.,-,-,.,.,.,.,.,.
Cc1ccc(C(=O)N2CCN(c3ccccc3F)CC2)cc1S(=O)(=O)N1CCOCC1,-,-,-,-,-,.,.,.,.,.
Cc1ccc(CNC(=O)Cn2ccc3cc(S(=O)(=O)N4CCCC4)ccc32)o1,-,-,-,-,-,.,.,.,.,.
Nc1c(-c2cccc(Cl)c2)cnn1-c1ccccc1,-,-,-,-,-,.,.,.,.,.
CCN(CC)S(=O)(=O)c1ccc(NC(=O)COC(=O)CNS(=O)(=O)/C=C/c2ccccc2)cc1,-,-,-,-,-,.,.,.,.,.
Cc1ccc2nc(-c3ccc(NC(=O)C4CCCO4)cc3)[nH]c2c1 (centres undefined),-,53.1,-,-,-,-,-,67.8,57.6,-
COc1cc(OC)cc(-c2nc(-c3ccccc3)no2)c1,-,-,-,-,-,.,.,.,.,.
CCS(=O)(=O)Nc1cccc(C2=NN(S(=O)(=O)c3ccc(C)cc3)C(c3cccs3)C2)c1 (centres undefined),-,-,-,-,-,.,.,.,.,.
Cc1ccc(C(=O)COC(=O)c2cccc(NC(=O)c3ccc([N+](=O)[O-])cc3[N+](=O)[O-])c2)cc1,-,67,66,-,-,-,-,69,-,-
CCc1ccc2oc(-c3cc(N)cc(C)c3O)nc2c1,-,79,54,-,75,-,50,78,58,-
NC(=O)c1ccsc1NC(=O)c1ccc(N2CCCC2=O)cc1,-,90,89,-,87,92,91,100,94,-
O=C(CC(=O)Nc1ccccc1[N+](=O)[O-])Nc1ccccc1[N+](=O)[O-],-,-,-,-,-,.,.,.,.,.
Cn1c(=O)[nH]c2nc[nH]c2c1=O,-,-,-,-,-,.,.,.,.,.
COc1cccc(NC(=O)Nc2ccc3nc(C)c(C)nc3c2)c1,-,54,-,-,-,-,-,58,59,-
SMILES,SENP8 block-1,SENP6 inh,SENP7 block,SENP1 inh,SENP8 block-2,SENP8 conf,SENP6 confirm,SENP7 confirm,Casp3 SENP sel,SENP luc ctr
CN1C(=O)/C(=C/c2coc3ccc(O)cc3c2=O)SC1=S,-,79,80,-,56,-,-,-,-,-
COC/C=C/C1=CC2=CC(=O)C(C)(OC(=O)c3cnc4ccccc4n3)C(=O)C2=CN1CCN1CCOCC1 (centres undefined),-,-,-,-,-,.,.,.,.,.
Cc1cc(-c2nc3cccnc3s2)ccc1NS(=O)(=O)c1cccs1,-,95,74,-,91,89,92,98,86,55
COc1ccc(NC(=O)C2=Cc3ccccc3OC2)cc1,-,68.1,72.5,-,61.3,59.4,59.7,86.9,65.5,-
Cc1cccc(CC(=O)NCCS(=O)(=O)N2CCN(c3cccc(Cl)c3)CC2)c1,-,-,-,-,-,.,.,.,.,.
CCc1ccc(OCC(=O)N/N=C2\CC(=O)c3ccccc32)cc1,41.2,53.5,-,-,-,-,66.1,-,-,-
COc1cccc(C(=O)N2CCN(C(=O)COc3ccc4ccccc4c3)CC2)c1,-,-,-,-,-,.,.,.,.,.
CCOC(=O)[C@H]1[C@H]2COc3ccc(OC)cc3[C@@H]2N2C(=O)CN(C)C(=O)[C@@]12C,-,-,-,-,-,.,.,.,.,.
CC1(C(=O)NS(=O)(=O)c2ccccc2OC(F)(F)F)CCN1C(=O)c1ccco1 (centres undefined),-,.,.,-,.,.,.,.,.,.
CCCS(=O)(=O)NC(=O)C1(C)CCN(C(=O)COc2ccccc2)C1 (centres undefined),-,.,.,-,.,.,.,.,.,.
c1csc(-c2nc(-c3ccc(-c4ccon4)s3)no2)c1,-,51,88,-,-,-,-,-,-,-
Brc1cccc(-c2nnc(-c3ccccc3)o2)c1,-,87,79,-,70,-,71,93,59,-
Cc1cccc(-c2nnc(-c3ccc(N)cc3)o2)c1,-,-,53,-,-,-,65,88,63,-
